Screens as filed in PubChem BioAssay.
Sampled rows, rich in hits. Any-hit rate of the full collection: about 4.3%.
CAL PDZ FP-1: inhibitors of human CAL PDZ peptide binding | purified CAL PDZ, TMR-peptide fluorescence polarization, 1 h | inhibition, % at 20 µM | 0.02% of 330,000 active | AID 504414;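 active means highest replicate inhibition of at least 40%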;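 further: plate controls were DMSO neutral control wells for no effect and unlabeled competitor peptide control wells for full effect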
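Test system: purified CerCALP PDZ construct; Compound dosing: one concentration, 20 µM compound; Also added: TMR-labelled reporter peptide T*-PRC34 bound in PDZ groove; Read-out: inhibition from polarization loss; Controls: unlabelled peptide and DMSO controls; Signal: FP readout, S and P plane fluorescence; Incubation: 1 h at RT.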
ALR inh: inhibitors of human sulfhydryl oxidase ALR; P55789; purified ALR, DTT oxidation, H2O2 HRP-luminol luminescence; inhibition, % (no concentration beside the values); 3.8% of 290,000 active; AID 485317;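 active means mean replicate inhibition above about 79%, with every replicate also reaching it, limit read from the data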
Target sequence (P55789 whole entry, looked up): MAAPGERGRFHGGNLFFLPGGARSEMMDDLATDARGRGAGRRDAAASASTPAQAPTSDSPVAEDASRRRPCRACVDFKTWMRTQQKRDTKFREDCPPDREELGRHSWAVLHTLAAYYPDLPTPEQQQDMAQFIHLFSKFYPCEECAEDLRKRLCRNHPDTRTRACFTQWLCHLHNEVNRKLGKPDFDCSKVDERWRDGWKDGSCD
CAL PDZ FP-2: inhibitors of human CAL PDZ peptide binding | 0.92% of 300,000 active | purified CAL PDZ, TMR-peptide fluorescence polarization, 1 h | inhibition, % at 24.9 µM | Q9HD26 | AID 602252;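 active means mean inhibition of at least 30% with at least half of replicates also reaching 30%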;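 further: 0% = DMSO neutral control and 100% = excess unlabeled competitor peptide PRC23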
Rtt109 Vps75: C. albicans Rtt109 histone acetyltransferase inhibition. purified Rtt109/Vps75, ThioGlo CoA-SH fluorescence, 4 h. inhibition, % at 34.9 µM. 0.16% of 330,000 active. AID 540336;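 active means inhibition of at least 50% in every replicate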
Target sequence (Q5AAJ8 whole entry, looked up): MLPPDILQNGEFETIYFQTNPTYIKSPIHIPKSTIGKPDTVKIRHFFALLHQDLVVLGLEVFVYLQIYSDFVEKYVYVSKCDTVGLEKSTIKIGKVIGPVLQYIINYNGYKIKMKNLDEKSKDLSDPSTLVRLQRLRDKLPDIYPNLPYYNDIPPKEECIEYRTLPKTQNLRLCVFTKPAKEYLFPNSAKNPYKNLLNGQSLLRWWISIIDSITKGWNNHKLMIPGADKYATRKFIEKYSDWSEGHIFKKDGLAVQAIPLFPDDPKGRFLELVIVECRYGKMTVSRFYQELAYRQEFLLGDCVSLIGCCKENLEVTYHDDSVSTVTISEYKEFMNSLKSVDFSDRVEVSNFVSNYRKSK
DYRK1A inh: inhibitors of rat Dyrk1A kinase | Q63470 | ADP-Glo luminescence, NFATc1 peptide | inhibition, % at 12.5 µM | 0.43% of 310,000 active | AID 504441; in the data active means inhibition above about 50%;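 further: plate controls were vehicle with enzyme for no effect and no enzyme for full effect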
An asterisk follows results filed as active; x = no result given.

SMILES | CAL PDZ FP-1 | ALR inh | CAL PDZ FP-2 | Rtt109 Vps75 | DYRK1A inh
O=c1c2ccccc2[nH]c2ccc(O)cc12 | -1.7 | 86.6* | -2.3 | -149.4 | 15.2
CC12CCC(=O)N1C(C(=O)Nc1cc(Cl)ccc1N1CCCC1)CS2 (stereo not drawn) | -1.4 | 86.2* | -2.4 | 1.3 | x
Cc1cccc(C)c1NC(=O)COC(=O)c1cccnc1 | -0.6 | -22.5 | x | -3.4 | -2.0
CCCn1c(C)cc(C(=O)COC(=O)CN=C2NS(=O)(=O)c3ccccc32)c1C | -1.6 | 39.3 | 8.6 | -5.2 | -1.2
Cc1nn(-c2nc3ccccc3[nH]2)c(=O)c2ccccc12 | -1.8 | -1.1 | 2.3 | -18.4 | 20.4
O=C(CCN1CCc2ccccc2C1)c1ccc2c(c1)OCCO2 | -0.8 | 97.8* | -2.8 | 5.3 | -4.2
O=C(c1ccc(-c2ccccc2)cc1)N1CCN(c2ccccn2)CC1 | -0.6 | -1.7 | 78.2* | x | -0.1
C=CCn1c(NCCOC)nc2c1c(=O)n(C)c(=O)n2C | 0.5 | x | 43.8* | -5.2 | 2.3
FC(F)(Cl)c1nnc2ccc(Sc3ccccn3)nn12 | -0.3 | -10.7 | x | 3.1 | -0.8
C[n+]1c(/C=C/c2ccc(O)cc2)ccc2ccccc21 | -0.1 | 98.9* | -2.5 | 1.6 | 8.0
Nc1nc(Cl)c(N)c(NCC2(CO)CC(CCc3ccccc3)C2)n1 (stereo not drawn) | -0.7 | x | 1.2 | 1.2 | -1.6
CC(=O)N1CCN(S(=O)(=O)c2cccc(C(=O)Nc3ccccc3N3CCCC3)c2)CC1 | -3.1 | 97.4* | 0.2 | 12.5 | 2.0
Cc1cc(=O)[nH]c(SCC(=O)N2CCN(S(=O)(=O)c3ccccc3)C2)n1 | 0.9 | 0.8 | 0.4 | -3.2 | -1.9
Cc1nnc(SCC(=O)NC2CCCC2)n1-c1ccccc1 | -1.2 | 1.8 | -0.3 | 3.6 | -0.6
Cc1ccc(NC(=O)C(C)N2C(=O)c3ccccc3C2=O)cc1C (stereo not drawn) | -0.9 | -8.8 | -4.1 | 2.5 | -1.0
O=C(Cc1cccs1)Nc1cccc(C(=O)Nc2ccc(C(=O)O)cc2)c1 | -0.5 | -15.8 | 8.9 | 16.6 | 7.5
COc1ccc(Cc2nnc(NC(=O)c3ccc(F)cc3)s2)cc1OC | 0.7 | -0.2 | x | -5.3 | 10.1
COC(=O)Nc1ccc(S(=O)(=O)N2CCC(C(=O)N(C)C3CCCCC3)CC2)cc1 | -1.9 | 92.2* | -4.6 | 2.4 | x
COc1cccc(-c2nc(CS(=O)CC(=O)NC(C)CCc3ccccc3)c(C)o2)c1 (stereo not drawn) | -1.3 | 98.2* | -1.0 | -3.5 | -0.8
CN(/N=C/c1cc(Br)cc(Br)c1O)c1ccccc1 | 1.1 | -25.5 | -3.5 | 0.6 | -2.5
O=C(CSc1ncnc2ccccc12)Nc1cccc(S(=O)(=O)N2CCOCC2)c1 | x | 97.8* | -4.9 | -5.0 | 4.1
COc1cc(/C=N/NC(=O)CC(=O)NC2CCCCC2)ccc1O | -2.7 | 99.2* | -2.2 | 14.2 | 0.5
CCOc1ccc(S(=O)(=O)N2CCOCC2)cc1NC(=O)CSCC(=O)Nc1ccc(OC)cc1 | -0.8 | x | -2.3 | 1.4 | -1.1
CC(OC(=O)c1ccc2ccccc2c1)C(=O)N(C)Cc1ccccc1 (stereo not drawn) | -1.8 | -1.0 | -2.5 | 3.2 | 4.7
Cc1cc(C(=O)NP(=O)(N2CCOCC2)N2CCOCC2)c(C)n1-c1ccc(N(C)C)cc1 | -1.3 | 93.4* | 87.8* | 4.5 | 1.7
SMILES | CAL PDZ FP-1 | ALR inh | CAL PDZ FP-2 | Rtt109 Vps75 | DYRK1A inh
COCCNC(=S)Nc1ccc2nc(N3CCOCC3)cc(C)c2c1 | -2.2 | 84.9* | -3.3 | 3.3 | -0.5
COC(=O)c1cn(NC(=O)Cc2ccc(OC)c(OC)c2)c(=O)c2ccccc12 | 0.0 | x | 6.4 | 4.9 | -2.9
Cc1sc(NC(=O)CSc2nc(O)cc(=O)[nH]2)nc1-c1ccccc1 | -0.8 | 98.6* | 3.4 | 24.0 | 6.2
COc1cccc(C2/C(=C(\O)c3ccc4c(c3)OCCO4)C(=O)C(=O)N2CCCN2CCOCC2)c1OC (stereo not drawn) | -0.3 | -1.9 | x | 8.2 | 3.7
O=C(CC(Cc1ccccc1)c1ccco1)NCc1ccco1 (stereo not drawn) | 0.4 | 2.9 | -1.9 | -2.6 | 1.6
CCOC(=O)c1[nH]ncc1CN1CCC(Cc2cccc(OC)c2)(C(=O)OCC)CC1 | 0.8 | -0.1 | 3.2 | 3.9 | -2.0
CC(=O)N1CCN=C1SCc1c(F)cccc1Cl | -1.4 | 97.8* | x | 3.0 | 1.8
CCN1C(=O)[C@H]2[C@H]3CN=C(SCc4ccc(C)cc4)N3[C@@](CC)(C(=O)OC)[C@H]2C1=O | -1.9 | x | -0.7 | -4.3 | 0.0
CCc1ccc(-c2nc(CN3CCC(C(=O)NCc4ccc(F)cc4)CC3)c(C)o2)cc1 | -4.2 | -6.2 | -2.9 | -5.2 | 1.6
CCCCCn1nc(C(=O)N(CC)c2c(N)n(CCCC)c(=O)[nH]c2=O)c2ccccc2c1=O | 4.2 | -4.5 | 44.6* | 0.2 | 2.9
O=C(NCc1cccc(C(F)(F)F)c1)c1ccc2c(c1)OCO2 | -0.2 | x | -0.6 | 15.3 | -0.3
COCCCN1CC(=O)N2Cc3[nH]c4ccccc4c3C[C@H]2C1=O | -0.3 | -3.3 | -3.3 | 21.7 | 2.5
CC(=O)O[C@H]1CC(=O)OC(C)(C)C2CC(=O)[C@]3(C)C(CC[C@@](C)([C@@H](O[C@@H]4O[C@H](CO)[C@@H](O)[C@H](O)[C@H]4O)c4ccoc4)[C@@]34O[C@@H]4C(=O)O)[C@]21C (stereo partly drawn) | -0.8 | x | 4.6 | -0.9 | -0.5
Cc1oc(-c2ccc(Cl)cc2)nc1CS(=O)CC(=O)NC(C)c1ccccc1 (stereo not drawn) | -2.5 | 97.8* | -6.3 | 0.3 | -2.7
O=C(O)c1cnc(-c2ccccc2)nc1Sc1ccc(Cl)cc1 | x | x | -6.0 | 8.6 | 6.5
Cc1ccc(/C=C2\SC(=S)N(C(Cc3ccccc3)C(=O)O)C2=O)cc1 (stereo not drawn) | -1.8 | -35.0 | -6.7 | 62.0* | -1.3
CCN(CC)C(=O)CN(C)S(=O)(=O)c1cccc2nsnc12 | -2.7 | 1.0 | 0.3 | -1.5 | -5.0
S=c1[nH]nc(-c2cccc3ccccc23)n1-c1cccnc1 | -0.2 | 90.9* | x | -4.4 | -3.6
CCCOc1ccc(-c2nc(=S)[nH][nH]2)cc1 | -0.2 | 98.6* | -1.1 | 8.0 | -5.1
Cc1ccccc1C(=O)NN1CCOCC1 | -0.1 | -16.7 | 81.9* | -7.6 | x
COc1ccc(C(=O)Nc2nc(C)c(C)s2)cc1OC | -1.6 | 99.2* | -7.3 | -1.6 | 1.6
CCc1ccc(-c2nc(CS(=O)CC(=O)NCc3ccccc3)c(C)o2)cc1 (stereo not drawn) | -1.1 | 99.3* | 70.6* | -0.7 | 2.2
COc1ccccc1-n1cnnc1SCC(=O)c1c[nH]c2ccccc12 | -2.0 | -2.9 | 2.7 | -19.4 | 1.3
Cc1ccc(N=C2C(=O)Nc3ccccc32)cc1 | 0.1 | 46.6 | -5.5 | 3.2 | -3.1
COCCNc1nc2c(c(=O)n(C)c(=O)n2C)n1Cc1cccc(C)c1 | 0.0 | 21.2 | 3.3 | -7.5 | 0.0
